Assay results reported in ChEMBL document CHEMBL1124270, “Quinolone antibacterial agents. Synthesis and structure-activity relationships of 8-substituted quinoline-3-carboxylic acids and 1,8-naphthyridine-3-carboxylic acids” (1988).
Converted amounts (≈) assume the structure as drawn.

Columns and labels:
Type in all cases: functional
[1] = tested on: Escherichia coli; test: Minimum inhibitory concentration against Escherichia coli H560 in vitro.
[2] = tested on: Escherichia coli; test: Minimum inhibitory concentration against Escherichia coli vogel in vitro.
[3] = tested on: Enterobacter cloacae; test: Minimum inhibitory concentration against Enterobacter cloacae HA 2646 in vitro.
[4] = tested on: Klebsiella pneumoniae; test: Minimum inhibitory concentration against Klebsiella pneumoniae MGH-2 in vitro.
[5] = tested on: Mus musculus; test: In vivo potency against Escherichia coli vogel using mouse protection assay when given perorally; conditions: po, read-out: PD50
[6] = tested on: Mus musculus; test: In vivo potency against Escherichia coli vogel using mouse protection assay when given subcutaneously; conditions: sc, read-out: PD50
[7] = tested on: Pseudomonas aeruginosa; test: Minimum inhibitory concentration against Pseudomonas aeruginosa UI-18 in vitro.
[8] = tested on: Providencia rettgeri; test: Minimum inhibitory concentration against Providencia rettgeri H1771 in vitro.
[9] = tested on: Streptococcus pyogenes; test: Minimum inhibitory concentration against Streptococcus pyogenes C203 in vitro.
[10] = tested on: Streptococcus pneumoniae; test: Minimum inhibitory concentration against Streptococcus pneumoniae SV-1 in vitro.
[11] = tested on: Staphylococcus aureus; test: Minimum inhibitory concentration against Staphylococcus aureus H228 in vitro.
[12] = tested on: Staphylococcus aureus; test: Minimum inhibitory concentration against Staphylococcus aureus UC-76 in vitro.
[13] = tested on: Enterococcus faecalis; test: Minimum inhibitory concentration against Streptococcus faecalis MGH-2 in vitro.
[14] = tested on: Escherichia coli; test: Minimum concentration needed to produce linear DNA at an intensity relative to oxolinic at 10 ug/mL in Escherichia coli H560 in vitro.
How it was run: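 DNA gyrase cleavage test, run as previously described: end point is the lowest drug level (µg/mL) that yields linear DNA at a band intensity matching oxolinic acid at 10 µg/mL. Values come from duplicate or triplicate experiments and are stated as accurate to ±50%.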

[15] = tested on: Staphylococcus aureus; test: In vivo potency against Staphylococcus aureus using mouse protection assay following p.o. administration.; conditions: po, read-out: PD50
[16] = tested on: Staphylococcus aureus; test: In vivo potency against Staphylococcus aureus using mouse protection assay following s.c. administration.; conditions: sc, read-out: PD50

| Structure (SMILES) | MIC [1] [µg/mL] | MIC [2] [µg/mL] | MIC [3] [µg/mL] | MIC [4] [µg/mL] | ED50 [5] [mg/kg] | ED50 [6] [mg/kg] | MIC [7] [µg/mL] | MIC [8] [µg/mL] | MIC [9] [µg/mL] | MIC [10] [µg/mL] | MIC [11] [µg/mL] | MIC [12] [µg/mL] | MIC [13] [µg/mL] | DNA cleavage conc (gyrase) [14] [µg/mL] | ED50 [15] [mg/kg] | ED50 [16] [mg/kg] |
| --- | --- | --- | --- | --- | --- | --- | --- | --- | --- | --- | --- | --- | --- | --- | --- | --- |
| CC(C)NCC1CCN(c2cc3c(cc2F)c(=O)c(C(=O)O)cn3C2CC2)C1.Cl (centres undefined) | 0.05 | 0.1 | 0.1 | 0.2 | 25 | 4 | 3.1 | 0.8 | 0.05 | 0.025 | 0.2 | 0.025 | 0.1 | – | – | – |
| Nc1c(N2CCNCC2)c(F)cc2c(=O)c(C(=O)O)cn(C3CC3)c12 | 0.2 (≈ 0.577 µM) | 0.4 (≈ 1.15 µM) | 0.4 (≈ 1.15 µM) | 0.8 (≈ 2.31 µM) | 58 | 2 | 0.8 (≈ 2.31 µM) | 0.4 (≈ 1.15 µM) | 6.3 (≈ 18.2 µM) | 12.5 (≈ 36.1 µM) | 6.3 (≈ 18.2 µM) | 0.8 (≈ 2.31 µM) | 12.5 (≈ 36.1 µM) | 2.5 | – | – |
| CCNCC1CCN(c2c(F)cc3c(=O)c(C(=O)O)cn(C4CC4)c3c2[N+](=O)[O-])C1.Cl (centres undefined) | 0.4 | 0.4 | 0.4 | 0.8 | – | – | 6.3 | 1.6 | 0.2 | 0.1 | 0.4 | 0.1 | 0.4 | – | – | – |
| Cl.O=C(O)c1cn(C2CC2)c2c([N+](=O)[O-])c(N3CCNCC3)c(F)cc2c1=O | 0.4 | 0.2 | 0.2 | 0.8 | 10 | 3 | 1.6 | 3.1 | 12.5 | 12.5 | 1.6 | 0.4 | 6.3 | – | – | – |
| NCC1CCN(c2cc3c(cc2F)c(=O)c(C(=O)O)cn3C2CC2)C1 (centres undefined) | 0.006 (≈ 0.0174 µM) | 0.05 (≈ 0.145 µM) | 0.05 (≈ 0.145 µM) | 0.05 (≈ 0.145 µM) | > 100 | 2 | 0.8 (≈ 2.32 µM) | 0.2 (≈ 0.579 µM) | 0.025 (≈ 0.0724 µM) | 0.003 (≈ 0.00869 µM) | 0.025 (≈ 0.0724 µM) | 0.006 (≈ 0.0174 µM) | 0.025 (≈ 0.0724 µM) | 0.5 | – | – |
| CC(C)NCC1CCN(c2nc3c(cc2F)c(=O)c(C(=O)O)cn3C2CC2)C1 (centres undefined) | 0.1 (≈ 0.257 µM) | 0.2 (≈ 0.515 µM) | 0.2 (≈ 0.515 µM) | 0.4 (≈ 1.03 µM) | 8 | 2 | 0.8 (≈ 2.06 µM) | 1.6 (≈ 4.12 µM) | 0.2 (≈ 0.515 µM) | 0.2 (≈ 0.515 µM) | 0.2 (≈ 0.515 µM) | 0.1 (≈ 0.257 µM) | 0.2 (≈ 0.515 µM) | 2.5 | 35 | 16 |
| CN(C)CC1CCN(c2c(F)cc3c(=O)c(C(=O)O)cn(C4CC4)c3c2N)C1.Cl (centres undefined) | 0.4 | 0.4 | 0.2 | 0.8 | 9 | 4 | 3.1 | 0.8 | 0.4 | 0.4 | 0.2 | 0.1 | 0.4 | 5 | 100 | 81 |
| CC1COc2c(N3CCC(CN)C3)c(F)cc3c(=O)c(C(=O)O)cn1c23 (centres undefined) | 0.05 (≈ 0.138 µM) | 0.2 (≈ 0.553 µM) | 0.2 (≈ 0.553 µM) | 0.4 (≈ 1.11 µM) | > 100 | – | 1.6 (≈ 4.43 µM) | 0.8 (≈ 2.21 µM) | 0.025 (≈ 0.0692 µM) | 0.025 (≈ 0.0692 µM) | 0.2 (≈ 0.553 µM) | 0.05 (≈ 0.138 µM) | 0.1 (≈ 0.277 µM) | 0.5 | – | – |
| CNCC1CCN(c2cc3c(cc2F)c(=O)c(C(=O)O)cn3C2CC2)C1 (centres undefined) | 0.1 (≈ 0.278 µM) | 0.1 (≈ 0.278 µM) | 0.2 (≈ 0.556 µM) | 0.2 (≈ 0.556 µM) | 35 | – | 0.8 (≈ 2.23 µM) | 0.4 (≈ 1.11 µM) | 0.05 (≈ 0.139 µM) | 0.05 (≈ 0.139 µM) | 0.2 (≈ 0.556 µM) | 0.025 (≈ 0.0696 µM) | 0.1 (≈ 0.278 µM) | 0.5 | – | – |
| CC(C)NCC1CCN(c2c(F)cc3c(=O)c(C(=O)O)cn4c3c2OCC4C)C1 (centres undefined) | 0.4 (≈ 0.991 µM) | 0.2 (≈ 0.496 µM) | 0.4 (≈ 0.991 µM) | 0.8 (≈ 1.98 µM) | 8 | 2 | 0.2 (≈ 0.496 µM) | 3.1 (≈ 7.68 µM) | 0.2 (≈ 0.496 µM) | 0.05 (≈ 0.124 µM) | 0.05 (≈ 0.124 µM) | 0.4 (≈ 0.991 µM) | 0.05 (≈ 0.124 µM) | – | – | – |
| CNCC1CCN(c2c(F)cc3c(=O)c(C(=O)O)cn(C4CC4)c3c2N)C1.Cl (centres undefined) | 1.6 | 0.8 | 3.1 | 3.1 | – | – | 6.3 | 6.3 | 0.4 | 1.6 | 1.6 | 0.2 | 1.6 | 5 | – | – |
| CCNCC1CCN(c2c(F)cc3c(=O)c(C(=O)O)cn(C4CC4)c3c2N)C1.Cl.Cl (centres undefined) | 0.8 | 0.4 | 0.4 | 0.8 | – | – | 3.1 | 1.6 | 0.2 | 0.4 | 0.8 | 0.05 | 0.2 | 2.5 | – | – |
| CCNCC1CCN(c2c(F)cc3c(=O)c(C(=O)O)cn4c3c2OCC4C)C1 (centres undefined) | 0.05 (≈ 0.128 µM) | 0.1 (≈ 0.257 µM) | 0.2 (≈ 0.514 µM) | 0.4 (≈ 1.03 µM) | > 100 | 11 | 0.8 (≈ 2.05 µM) | 0.8 (≈ 2.05 µM) | 0.05 (≈ 0.128 µM) | 0.05 (≈ 0.128 µM) | 0.2 (≈ 0.514 µM) | 0.025 (≈ 0.0642 µM) | 0.1 (≈ 0.257 µM) | 0.5 | – | – |
| CC1COc2c(N3CCC(N)C3)c(F)cc3c(=O)c(C(=O)O)cn1c23.Cl (centres undefined) | 0.2 | 0.4 | 0.4 | 0.4 | 25 | 2 | 0.4 | 0.8 | 0.2 | 0.8 | 1.6 | 0.1 | 1.6 | 0.75 | – | – |
| Cl.NC1CCN(c2c(F)cc3c(=O)c(C(=O)O)cn(C4CC4)c3c2[N+](=O)[O-])C1 (centres undefined) | 0.4 | 0.2 | 0.2 | 0.4 | 30 | 9 | 1.6 | 0.8 | 1.6 | 1.6 | 0.8 | 0.2 | 1.6 | – | – | – |
| CCNCC1CCN(c2cc3c(cc2F)c(=O)c(C(=O)O)cn3C2CC2)C1.Cl (centres undefined) | 0.05 | 0.2 | 0.4 | 0.2 | 35 | – | 1.6 | 0.8 | 0.05 | 0.2 | 0.4 | 0.013 | 0.2 | 1 | – | – |
| CCNCC1CCN(c2c(F)cc3c(=O)c(C(=O)O)cn(C4CC4)c3c2Cl)C1 (centres undefined) | 0.025 (≈ 0.0613 µM) | 0.05 (≈ 0.123 µM) | 0.05 (≈ 0.123 µM) | 0.1 (≈ 0.245 µM) | – | – | 0.8 (≈ 1.96 µM) | 0.2 (≈ 0.49 µM) | 0.006 (≈ 0.0147 µM) | 0.003 (≈ 0.00736 µM) | 0.013 (≈ 0.0319 µM) | 0.003 (≈ 0.00736 µM) | 0.013 (≈ 0.0319 µM) | 0.1 | – | – |
| Cl.Nc1c(N2CCC(N)C2)c(F)cc2c(=O)c(C(=O)O)cn(C3CC3)c12 (centres undefined) | 0.1 | 0.4 | 0.2 | 0.4 | 50 | 6 | 1.6 | 0.8 | 3.1 | 3.1 | 3.1 | 0.4 | 3.1 | 18 | – | – |
| O=C(O)c1cn(C2CC2)c2nc(N3CCNCC3)c(F)cc2c1=O | 0.05 (≈ 0.15 µM) | 0.05 (≈ 0.15 µM) | 0.1 (≈ 0.301 µM) | 0.1 (≈ 0.301 µM) | 0.7 | 0.4 | 0.2 (≈ 0.602 µM) | 0.2 (≈ 0.602 µM) | 1.6 (≈ 4.81 µM) | 1.6 (≈ 4.81 µM) | 1.6 (≈ 4.81 µM) | 0.4 (≈ 1.2 µM) | 1.6 (≈ 4.81 µM) | 1 | 14 | 6 |
| CC1COc2c(N3CCC(CN(C)C)C3)c(F)cc3c(=O)c(C(=O)O)cn1c23.Cl (centres undefined) | 0.2 | 0.2 | 0.4 | 0.4 | – | – | 3.1 | 0.8 | 0.05 | 0.05 | 0.2 | 0.05 | 0.4 | 1 | – | – |
| CNCC1CCN(c2c(F)cc3c(=O)c(C(=O)O)cn4c3c2OCC4C)C1 (centres undefined) | 0.2 (≈ 0.533 µM) | 0.2 (≈ 0.533 µM) | 0.4 (≈ 1.07 µM) | 0.4 (≈ 1.07 µM) | – | – | 1.6 (≈ 4.26 µM) | 3.1 (≈ 8.26 µM) | 0.05 (≈ 0.133 µM) | 0.1 (≈ 0.266 µM) | 0.4 (≈ 1.07 µM) | 0.025 (≈ 0.0666 µM) | 0.1 (≈ 0.266 µM) | 1 | – | – |
| O=C(O)c1cn(C2CC2)c2c(Cl)c(N3CCNCC3)c(F)cc2c1=O | 0.025 (≈ 0.0683 µM) | 0.025 (≈ 0.0683 µM) | 0.025 (≈ 0.0683 µM) | 0.05 (≈ 0.137 µM) | 0.8 | 0.4 | 0.4 (≈ 1.09 µM) | 0.1 (≈ 0.273 µM) | 0.2 (≈ 0.547 µM) | 0.1 (≈ 0.273 µM) | 0.1 (≈ 0.273 µM) | 0.05 (≈ 0.137 µM) | 0.4 (≈ 1.09 µM) | 0.5 | – | – |
